# Experimental data as given in ChEMBL document CHEMBL1128448, “Synthesis and antifungal activity of new azole derivatives containing an N-acylmorpholine ring” (1995).
# Experiments:
# Pichia kudriavzevii [1] = assay: Evaluation of In vitro antifungal activity against Candida krusei 70 by broth macro dilution method; format: functional
# Outline: (§1)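 Yeast MIC and MFC by broth macrodilution per NCCLS M27-P in RPMI-1640 buffered with 0.165 M MOPS. Fluconazole in sterile water, other drugs in DMSO. C. parapsilosis ATCC 22019 is the reference strain in each run. MIC is the lowest concentration with turbidity ≤ the 80% inhibition standard. For MFC, 0.04 mL from clear tubes is plated on Sabouraud agar; MFC is the lowest concentration giving ≤1 colony.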
# Aspergillus flavus = assay: In vitro evaluation of minimum inhibitory concentration against Aspergillus flavus 19; format: functional; settings: Aspergillus flavus; read-out: MIC
# Outline: (§2)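 Stocks are 800 μg/mL in 50% ethanol. Each plate gets 10 μL of inoculum at 10^5 cfu/mL. Incubation at 25 °C, 48 h for yeasts and 120 h for dermatophytes and molds. Organisms are ATCC strains or clinical isolates.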
# Candida parapsilosis [2] = assay: In vitro evaluation of minimum inhibitory concentration against Candida parapsilosis 61; format: functional; outline: as §2
# Mus sp. [3] = assay: In vivo evaluation of % survival rate after peroral administration on 5th day at dose 1 mg/kg; format: functional; settings: Mus sp., po
# Cryptococcus neoformans [4] = assay: Evaluation of In vitro antifungal activity against Cryptococcus neoformans 87 by broth macro dilution method; format: functional; outline: as §1
# Candida albicans [5] = assay: In vivo evaluation of minimum inhibitory concentration against Candida albicans 406; format: functional; settings: Candida albicans; read-out: MIC
# Outline: (§3)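 Broth macrodilution MIC following NCCLS M27-P, in RPMI-1640 buffered with 0.165 M MOPS. Fluconazole was dissolved in water and other drugs in DMSO. C. parapsilosis ATCC 22019 served as the reference strain in every run. MIC was the lowest concentration giving turbidity at or below the 80% inhibition standard.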
# Candida albicans [6] = assay: In vivo evaluation of minimum inhibitory concentration against Candida albicans 60; format: functional; settings: Candida albicans; read-out: MIC; outline: as §3
# Trichophyton benhamiae = assay: In vitro evaluation of minimum inhibitory concentration against Trichophyton mentagrophytes 23; format: functional, Arthroderma benhamiae; settings: Trichophyton benhamiae; read-out: MIC; outline: as §2
# Mus sp. [7] = assay: In vivo evaluation of % survival rate after peroral administration on 5th day at dose 0.5 mg/kg; format: functional; settings: route oral
# Candida parapsilosis [8] = assay: Evaluation of In vitro antifungal activity against Candida parapsilosis ATCC 22019 by broth macro dilution method; format: functional; settings: Lodderomyces parapsilosis; outline: as §1
# Kluyveromyces marxianus [9] = assay: Evaluation of In vitro antifungal activity against yeasts by broth macro dilution method; format: functional; outline: as §1
# Mus sp. [10] = assay: In vivo evaluation of % survival rate after peroral administration on 3rd day at dose 0.5 mg/kg; format: functional; settings: route oral
# Candida parapsilosis [11] = assay: Evaluation of In vitro antifungal activity against Candida parapsilosis ATCC 141095 by broth macro dilution method; format: functional; settings: Lodderomyces parapsilosis; outline: as §1
# Rattus norvegicus [12] = assay: In vivo evaluation of antifungal activity against vaginal candidosis in rat at dose 0.1 mg/kg on 15th day; format: functional
# Outline: (§4)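 Groups of 10 female Wistar rats given estradiol 25 mg/kg sc on day -5, then vaginally inoculated with C. albicans on day 0. Infection is confirmed by culture of day-3 swabs. Compound is dosed orally once daily on days 3–5; controls get vehicle. Cure is scored by culture of vaginal swabs taken on days 10 and 15.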
# Candida albicans [13] = assay: Evaluation of In vitro antifungal activity against Candida albicans 406 by broth macro dilution method; format: functional; outline: as §1
# Trichophyton rubrum = assay: In vitro evaluation of minimum inhibitory concentration against Trichophyton rubrum 90; format: functional; outline: as §2
# Candida albicans [14] = assay: Evaluation of In vitro antifungal activity against Candida albicans 31 by broth macro dilution method; format: functional; outline: as §1
# Rattus norvegicus [15] = assay: In vivo evaluation of antifungal activity against vaginal candidosis in rat at dose 0.25 mg/kg on 10th day; format: functional
# Outline: (§5)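 Groups of 10 female Wistar rats given estradiol 25 mg/kg sc on day -5, infected intravaginally with C. albicans by sterile swab on day 0; infection confirmed on day 3 by swab culture (TSB, then Sabouraud agar). Oral dosing once daily on days 3, 4, 5; vehicle controls. Vaginal swabs cultured on days 10 and 15; read-out % cured (culture-negative).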
# Candida parapsilosis [16] = assay: Evaluation of In vitro antifungal activity against Candida parapsilosis C74 by broth macro dilution method; format: functional; settings: Lodderomyces parapsilosis; outline: as §1
# Microsporum canis = assay: In vitro evaluation of minimum inhibitory concentration against Microsporum canis 47; format: functional; outline: as §2
# Nakaseomyces glabratus [17] = assay: In vitro evaluation of minimum inhibitory concentration against Torulopsis glabrata 78; format: functional; outline: as §2
# Kluyveromyces marxianus [18] = assay: In vitro evaluation of minimum inhibitory concentration against Candida pseudotropicalis 13; format: functional; settings: Kluyveromyces marxianus; read-out: MIC; outline: as §2
# Pichia kudriavzevii [19] = assay: Evaluation of In vitro antifungal activity against Candida krusei C64 by broth macro dilution method; format: functional; outline: as §1
# Rattus norvegicus [20] = assay: In vivo evaluation of antifungal activity against vaginal candidosis in rat at dose 0.25 mg/kg on 15th day; format: functional; outline: as §5
# Candida parapsilosis [21] = assay: Evaluation of In vitro antifungal activity against Candida parapsilosis 2.07 by broth macro dilution method; format: functional; settings: Lodderomyces parapsilosis; outline: as §1
# Rattus norvegicus [22] = assay: In vivo evaluation of antifungal activity against vaginal candidosis in rat at dose 0.1 mg/kg on 10th day; format: functional; outline: as §4
# Aspergillus fumigatus = assay: In vitro evaluation of minimum inhibitory concentration against Aspergillus fumigatus 33; format: functional; outline: as §2
# Candida albicans [23] = assay: Evaluation of In vitro antifungal activity against Candida albicans C56 by broth macro dilution method; format: functional; outline: as §1
# Candida albicans [24] = assay: Evaluation of In vitro antifungal activity against Candida albicans C52 by broth macro dilution method; format: functional; outline: as §1
# Candida albicans [25] = assay: Evaluation of In vitro antifungal activity against Candida albicans 2.01 by broth macro dilution method; format: functional; outline: as §1
# Candida tropicalis [26] = assay: Evaluation of In vitro antifungal activity against Candida tropicalis 50 by broth macro dilution method; format: functional; outline: as §1
# Candida tropicalis [27] = assay: In vitro evaluation of minimum inhibitory concentration against Candida tropicalis 2.11; format: functional; settings: Candida tropicalis; read-out: MIC; outline: as §2
# Mus sp. [28] = assay: In vivo evaluation of % survival rate after peroral administration on 9th day at dose 1 mg/kg; format: functional; settings: route oral, 1 mg/kg
# Candida parapsilosis [29] = assay: Evaluation of In vitro antifungal activity against Candida parapsilosis C292 by broth macro dilution method; format: functional; settings: Lodderomyces parapsilosis; outline: as §1
# Kluyveromyces marxianus [30] = assay: Evaluation of In vitro antifungal activity against Candida pseudotropicalis ATCC 28838 by broth macro dilution method; format: functional; outline: as §1
# Mus musculus = assay: In vivo evaluation of % survival rate after peroral administration on 7th day at dose 0.5 mg/kg; format: functional; settings: route oral
# [31] = system: Meyerozyma guilliermondii; assay: Evaluation of In vitro antifungal activity against Candida guilliermondii 26 by broth macro dilution method; format: functional; outline: as §1
# Cryptococcus neoformans [32] = assay: Evaluation of In vitro antifungal activity against Cryptococcus neoformans 74 by broth macro dilution method; format: functional; outline: as §1
# Mus sp. [33] = assay: In vivo evaluation of % survival rate after peroral administration on 7th day at dose 1 mg/kg; format: functional; settings: Mus sp., po
# [34] = system: Meyerozyma guilliermondii; assay: In vitro evaluation of minimum inhibitory concentration against Candida guilliermondii 26; format: functional; outline: as §2
# Nannizzia gypsea = assay: In vitro evaluation of minimum inhibitory concentration against Microsporum gypseum 22; format: functional; outline: as §2
# Candida albicans [35] = assay: Evaluation of In vitro antifungal activity against Candida albicans 60 by broth macro dilution method
# Candida albicans [36] = assay: Evaluation of In vitro antifungal activity against Candida albicans ATCC 10231 by broth macro dilution method; format: functional; outline: as §1
# Pichia kudriavzevii [37] = assay: In vitro evaluation of minimum inhibitory concentration against Candida krusei 70; format: functional; outline: as §2
# Candida albicans [38] = assay: In vitro evaluation of minimum inhibitory concentration against Candida albicans 76; format: functional; settings: Candida albicans; read-out: MIC; outline: as §2
# Mus sp. [39] = assay: In vivo evaluation of % survival rate after peroral administration on 3rd day at dose 1 mg/kg; format: functional; settings: Mus sp., po
# Candida tropicalis [40] = assay: Evaluation of In vitro antifungal activity against Candida tropicalis 2.11 by broth macro dilution method; format: functional; outline: as §1
# Aspergillus niger = assay: In vitro evaluation of minimum inhibitory concentration against Aspergillus niger 18; format: functional; settings: Aspergillus niger; read-out: MIC; outline: as §2
# Candida albicans [41] = assay: Evaluation of In vitro antifungal activity against Candida albicans 76 by broth macro dilution method; format: functional; outline: as §1
# Nakaseomyces glabratus [42] = assay: Evaluation of In vitro antifungal activity against Torulopsis glabrata 78 by broth macro dilution method; format: functional; outline: as §1
# Mus sp. [43] = assay: In vivo evaluation of % survival rate after peroral administration on 9th day at dose 0.5 mg/kg; format: functional; settings: Mus sp., po
# Candida albicans [44] = assay: Evaluation of […] antifungal activity against Candida albicans 60 by broth macro dilution method; format: functional; outline: as §1
# Rhodotorula mucilaginosa = assay: In vitro evaluation of minimum inhibitory concentration against Rhodotorula rubra 16; format: functional; settings: Rhodotorula mucilaginosa; read-out: MIC; outline: as §2
compound,measurement,setting,value
C[C@@H](NC(=O)c1ccc(C(F)(F)F)cc1)[C@](O)(Cn1cncn1)c1ccc(F)cc1F,MFC,Pichia kudriavzevii [1],8 µg/mL
same,MIC,Pichia kudriavzevii [1],2 µg/mL
same,MIC,Aspergillus flavus,20 µg/mL
same,MIC,Candida parapsilosis [2],2.5 µg/mL
same,survival at 1 mg/kg,Mus sp. [3],100%
same,MFC,Cryptococcus neoformans [4],> 64 µg/mL
same,MIC,Cryptococcus neoformans [4],0.5 µg/mL
same,MIC,Candida albicans [5],0.15 µg/mL
same,MIC,Candida albicans [6],0.15 µg/mL
same,MIC,Trichophyton benhamiae,40 µg/mL
same,survival at 0.5 mg/kg,Mus sp. [7],100%
same,MFC,Candida parapsilosis [8],2 µg/mL
same,MIC,Candida parapsilosis [8],0.125 µg/mL
same,MIC,Kluyveromyces marxianus [9],< 0.031 µg/mL
same,survival at 0.5 mg/kg,Mus sp. [10],100%
same,MFC,Candida parapsilosis [11],32 µg/mL
same,MIC,Candida parapsilosis [11],1 µg/mL
same,Cure rate,Rattus norvegicus [12],20%
same,MFC,Candida albicans [13],> 64 µg/mL
same,MIC,Candida albicans [13],< 0.031 µg/mL
same,MIC,Trichophyton rubrum,10 µg/mL
same,MFC,Candida albicans [14],> 64 µg/mL
same,MIC,Candida albicans [14],< 0.031 µg/mL
same,Cure rate,Rattus norvegicus [15],100%
same,MFC,Candida parapsilosis [16],0.125 µg/mL
same,MIC,Candida parapsilosis [16],≤ 0.031 µg/mL
same,MIC,Microsporum canis,20 µg/mL
same,MIC,Nakaseomyces glabratus [17],20 µg/mL
same,MIC,Kluyveromyces marxianus [18],40 µg/mL
same,MFC,Pichia kudriavzevii [19],16 µg/mL
same,MIC,Pichia kudriavzevii [19],4 µg/mL
same,Cure rate,Rattus norvegicus [20],100%
same,MFC,Candida parapsilosis [21],64 µg/mL
same,MIC,Candida parapsilosis [21],0.063 µg/mL
same,Cure rate,Rattus norvegicus [22],0%
same,MIC,Aspergillus fumigatus,20 µg/mL
same,MFC,Candida albicans [23],> 64 µg/mL
same,MIC,Candida albicans [23],< 0.031 µg/mL
same,MFC,Candida albicans [24],> 64 µg/mL
same,MIC,Candida albicans [24],< 0.031 µg/mL
same,MFC,Candida albicans [25],> 64 µg/mL
same,MIC,Candida albicans [25],0.125 µg/mL
same,MFC,Candida tropicalis [26],> 64 µg/mL
same,MIC,Candida tropicalis [26],1 µg/mL
same,MIC,Candida tropicalis [27],80 µg/mL
same,Survival,Mus sp. [28],100%
same,MFC,Candida parapsilosis [29],4 µg/mL
same,MIC,Candida parapsilosis [29],0.063 µg/mL
same,MFC,Kluyveromyces marxianus [30],2 µg/mL
same,survival at 0.5 mg/kg,Mus musculus,95%
same,MFC,[31],4 µg/mL
same,MIC,[31],0.25 µg/mL
same,MFC,Cryptococcus neoformans [32],> 64 µg/mL
same,MIC,Cryptococcus neoformans [32],< 0.031 µg/mL
same,survival at 1 mg/kg,Mus sp. [33],100%
same,MIC,[34],0.63 µg/mL
same,MIC,Nannizzia gypsea,10 µg/mL
same,MFC,Candida albicans [35],> 64 µg/mL
same,MFC,Candida albicans [36],> 64 µg/mL
same,MIC,Candida albicans [36],0.063 µg/mL
same,MIC,Pichia kudriavzevii [37],20 µg/mL
same,MIC,Candida albicans [38],80 µg/mL
same,survival at 1 mg/kg,Mus sp. [39],100%
same,MFC,Candida tropicalis [40],64 µg/mL
same,MIC,Candida tropicalis [40],0.25 µg/mL
same,MIC,Aspergillus niger,40 µg/mL
same,MFC,Candida albicans [41],> 64 µg/mL
same,MIC,Candida albicans [41],< 0.031 µg/mL
same,MFC,Nakaseomyces glabratus [42],> 64 µg/mL
same,MIC,Nakaseomyces glabratus [42],8 µg/mL
same,survival at 0.5 mg/kg,Mus sp. [43],70%
same,MIC,Candida albicans [44],< 0.031 µg/mL
same,MIC,Rhodotorula mucilaginosa,1.25 µg/mL
